Activity calls are given as the source filed them. The calls are words filed in the database; no cut-off is given here.
What was measured:
Malme-3M = assay: Anticancer activity against human MALME-3M cells after 48 hrs by MTT assay; type: functional
Detroit 551 = assay: Cytotoxicity against human Detroit 551 cells after 48 hrs by MTT assay; type: cell-based; conditions: Detroit 551, 48 h
How it was run: (§1)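 Hep 3B (hepatoma) or Detroit 551 (normal skin) cells, grown at 37 °C and 5% CO₂ in DMEM with 10% FBS, penicillin/streptomycin and 1% L-glutamine, were used in log phase. Cells were exposed to vehicle or compound for 48 h. Growth was read by MTT reduction at 570 nm, and IC50 was calculated.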

HCC 2998 = assay: Anticancer activity against human HCC2998 cells after 48 hrs by MTT assay; type: functional; conditions: HCC 2998, 48 h
HL-60(TB) = assay: Anticancer activity against human HL-60(TB) cells after 48 hrs by MTT assay; type: functional; conditions: HL-60, 48 h
KM12 = assay: Anticancer activity against human KM12 cells after 48 hrs by MTT assay; type: functional; conditions: KM12, 48 h
NCI-H460 = assay: Cytotoxicity against human H460 cells after 48 hrs by MTT assay; type: functional, cell-based; conditions: NCI-H460, 48 h
How it was run: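 H460 or HL-60 cells were exposed to vehicle or compound for 48 h. Growth was read by MTT reduction at 570 nm, and IC50 was calculated.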

T47D = assay: Anticancer activity against human T47D cells after 48 hrs by MTT assay; type: functional
HL-60 [1] = assay: Induction of cell cycle arrest at G2/M phase in human HL60 cells assessed as increase in cyclin B1 expression at 0.1 to 1.0 uM after 24 hrs by Western blot analysis; type: functional, cell-based
How it was run: (§2)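 HL-60 cells at 2 × 10⁵/mL were exposed to the indicated concentrations for 24 h, washed in PBS and lysed for total protein. Immunoblots used HRP-linked secondary antibodies with ECL detection. Cyclin B1, CDK1, caspase-3 (17 kDa active form) and PARP (85 kDa fragment) were quantified and normalised to β-actin.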

DU-145 = assay: Anticancer activity against human DU145 cells after 48 hrs by MTT assay; type: functional; conditions: DU-145, 48 h
HL-60 [2] = assay: Cell cycle arrest in human HL60 assessed as cell accumulation in G2/M phase at 1 uM after 24 hrs by propidium iodide staining-based flow cytometric analysis; type: functional
How it was run: (§3)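 HL-60 cells were preincubated for 3 h with or without the pan-caspase inhibitor z-VAD-fmk, then co-exposed to compound at 1 μM for 24 h. Cells were washed in PBS and fixed overnight in ice-cold 70% ethanol at −20 °C. They were stained for 30 min in the dark with propidium iodide 4 μg/mL, 0.1 mg/ml RNase and 1% Triton X-100. DNA content was read on a FACScan flow cytometer.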

NCI/ADR-RES = assay: Anticancer activity against human NCI/ADR-RES cells after 48 hrs by MTT assay; type: functional
SF-539 = assay: Anticancer activity against human SF539 cells after 48 hrs by MTT assay; type: functional; conditions: SF-539, 48 h
SW-620 = assay: Anticancer activity against human SW620 cells after 48 hrs by MTT assay; type: functional; conditions: SW-620, 48 h
HL-60 [3] = assay: Cell cycle arrest in human HL60 assessed as cell accumulation in Sub-G1 phase at 1 uM after 24 hrs by propidium iodide staining-based flow cytometric analysis; type: functional; how it was run: as §3
SK-OV-3 = assay: Anticancer activity against human SKOV3 cells after 48 hrs by MTT assay; type: functional; conditions: SK-OV-3, 48 h
HL-60 [4] = assay: Cell cycle arrest in human HL60 assessed as cell accumulation in S phase at 1 uM after 24 hrs pretreated with pan-caspase inhibitor z-VAD-fmk for 3 hrs by propidium iodide staining-based flow cytometric analysis; type: functional; parameters: scale not given: the % may be the effect or the level left; how it was run: as §3
MDA-MB-468 = assay: Anticancer activity against human MDA-MB-468 cells after 48 hrs by MTT assay; type: functional; conditions: MDA-MB-468, 48 h
A549 = assay: Anticancer activity against human A549 cells after 48 hrs by MTT assay; type: functional; conditions: A549, 48 h
HL-60 [5] = assay: Cell cycle arrest in human HL60 assessed as cell accumulation in Sub-G1 phase at 1 uM after 24 hrs pretreated with pan-caspase inhibitor z-VAD-fmk for 3 hrs by propidium iodide staining-based flow cytometric analysis; type: functional; parameters: scale not given: the % may be the effect or the level left; how it was run: as §3
OVCAR-8 = assay: Anticancer activity against human OVCAR8 cells after 48 hrs by MTT assay; type: functional; conditions: OVCAR-8, 48 h
[6] = Cytotoxicity against human Hep3B cells after 48 hrs by MTT assay; type: functional, cell-based, Hep 3B2; how it was run: as §1
LOX IMVI = assay: Anticancer activity against human LOXIMVI cells after 48 hrs by MTT assay; type: functional
HL-60 [7] = assay: Growth inhibition of human HL60 cells at 0.1 to 1 uM by trypan blue exclusion assay; type: functional, cell-based; conditions: TDE = time-dependent effect
How it was run: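 HL-60 cells were given the indicated concentrations for 24 h and 48 h. Viable cells were counted by trypan blue exclusion. Values are mean ± SD of four independent experiments.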

SN12C = assay: Anticancer activity against human SN12C cells after 48 hrs by MTT assay; type: functional
786-0 = assay: Anticancer activity against human 786-0 cells after 48 hrs by MTT assay; type: functional; conditions: 786-0, 48 h
SF-268 = assay: Anticancer activity against human SF268 cells after 48 hrs by MTT assay; type: functional; conditions: SF-268, 48 h
ACHN = assay: Anticancer activity against human ACHN cells after 48 hrs by MTT assay; type: functional
HL-60 [8] = assay: Induction of cell cycle arrest at G2/M phase in human HL60 cells assessed as decrease in CDK1 protein expression after 24 hrs by Western blot analysis; type: functional, cell-based; how it was run: as §2
HL-60 [9] = assay: Induction of apoptosis in human HL60 cells assessed as caspase-3 activation at 0.1 to 1.0 uM after 24 hrs by Western blot analysis; type: functional, cell-based; how it was run: as §2
U-251 = assay: Anticancer activity against human U251 cells after 48 hrs by MTT assay; type: functional; conditions: U-251, 48 h
[10] = read-out: pLC50 (the source's name) (converted)

Cc1ccc(-c2cc(=O)c3cc4c(cc3[nH]2)OCO4)[se]1
GI50 (Malme-3M): 427 nM
CC50 (Malme-3M; [10]): > 100000 nM
TGI (Malme-3M; read-out: pTGI): > 100000 nM
IC50 (Detroit 551): > 25000 nM
GI50 (HCC 2998): 288 nM
CC50 (HCC 2998; [10]): > 100000 nM
TGI (HCC 2998; read-out: pTGI): > 100000 nM
GI50 (HL-60(TB)): 204 nM
CC50 (HL-60(TB); [10]): 933 nM
TGI (HL-60(TB); read-out: pTGI (converted)): 437 nM
GI50 (KM12): 263 nM
CC50 (KM12; [10]): > 100000 nM
TGI (KM12; read-out: pTGI): > 100000 nM
IC50 (NCI-H460): 400 nM
GI50 (T47D): 871 nM
CC50 (T47D; [10]): > 100000 nM
TGI (T47D; read-out: pTGI): > 100000 nM
Activity (HL-60 [1]): Active
GI50 (DU-145): 302 nM
CC50 (DU-145; [10]): > 100000 nM
TGI (DU-145; read-out: pTGI): > 100000 nM
Activity (HL-60 [2]): 44.3%
GI50 (NCI/ADR-RES): 316 nM
CC50 (NCI/ADR-RES; [10]): > 100000 nM
TGI (NCI/ADR-RES; read-out: pTGI): > 100000 nM
GI50 (SF-539): 245 nM
CC50 (SF-539; [10]): > 100000 nM
TGI (SF-539; read-out: pTGI (converted)): 708 nM
GI50 (SW-620): 407 nM
CC50 (SW-620; [10]): > 100000 nM
TGI (SW-620; read-out: pTGI): > 100000 nM
Activity (HL-60 [3]): 21%
GI50 (SK-OV-3): 347 nM
CC50 (SK-OV-3; [10]): > 100000 nM
TGI (SK-OV-3; read-out: pTGI): > 100000 nM
Activity (HL-60 [4]): 36.2%
GI50 (MDA-MB-468): 562 nM
CC50 (MDA-MB-468; [10]): > 100000 nM
TGI (MDA-MB-468; read-out: pTGI): > 100000 nM
GI50 (A549): 245 nM
CC50 (A549; [10]): > 100000 nM
TGI (A549; read-out: pTGI (converted)): 646 nM
Activity (HL-60 [5]): 10.2%
GI50 (OVCAR-8): 339 nM
CC50 (OVCAR-8; [10]): > 100000 nM
TGI (OVCAR-8; read-out: pTGI): > 100000 nM
IC50 [6]: 200 nM
GI50 (LOX IMVI): 646 nM
CC50 (LOX IMVI; [10]): > 100000 nM
TGI (LOX IMVI; read-out: pTGI): > 100000 nM
growth inhibition (GI) (HL-60 [7]): tde
GI50 (SN12C): 603 nM
CC50 (SN12C; [10]): > 100000 nM
TGI (SN12C; read-out: pTGI): > 100000 nM
GI50 (786-0): 427 nM
CC50 (786-0; [10]): > 100000 nM
TGI (786-0; read-out: pTGI): > 100000 nM
GI50 (SF-268): 513 nM
CC50 (SF-268; [10]): > 100000 nM
TGI (SF-268; read-out: pTGI): > 100000 nM
GI50 (ACHN): 759 nM
CC50 (ACHN; [10]): > 100000 nM
TGI (ACHN; read-out: pTGI): > 100000 nM
Activity (HL-60 [8]): Dose-dependent effect
Activity (HL-60 [9]): Active
GI50 (U-251): 339 nM
CC50 (U-251; [10]): > 100000 nM
TGI (U-251; read-out: pTGI): > 100000 nM
